Results of several laboratories.
Compare with care: the assays were run in different laboratories.
Target: Glycogen synthase kinase-3 beta (GSK3B, Homo sapiens, UniProt P49841)
Mode: inhibitor

NC(=O)c1cnccn1
inhibition (enzyme activity; ADP detection; 100 µM): 7.9%

CCCS(=O)(=O)Nc1ccc(F)c(C(=O)c2c[nH]c3ncc(-c4ccc(Cl)cc4)cc23)c1F
inhibition (enzyme activity; 1 µM): < 20%

COc1cc2ncnc(Nc3ccc(Oc4ccccc4)cc3C)c2cc1OC
inhibition (enzyme activity; 1 µM): -2%

CNc1cc(Oc2cc(C(=O)Nc3cc(N4CCN(C)CC4)cc(C(F)(F)F)c3)ccc2C)ncn1
inhibition (target engagement in cells; chemoproteomics; Huh-7; 1 µM): -17.6%

NS(=O)(=O)Cc1noc2ccccc12
inhibition (enzyme activity; ADP detection; 100 µM): 21.9%

CN(C)C1CCN(CC#Cc2nn(C3CCCC3)c3nc(NCc4ccccc4)ncc23)C1 (stereo not shown)
inhibition (enzyme activity; FRET; 0.1 µM): -4%

c1ccc(CNc2nc(N3CCOc4ccccc43)nc3c2CCCC3)cc1
inhibition (target engagement in cells; chemoproteomics; 20 mM): -3.9%

COc1cc(-c2coc3cc(OC)c(OC)c(OC)c3c2=O)cc(OC)c1OC
inhibition (enzyme activity; ADP detection; 100 µM): 3%

CC/C(=N\NC(=O)NCc1cccc(O)c1)c1ccc(O)c(C)c1O
inhibition (enzyme activity; 0.1 µM): 8.6%

CC(C)NCC(O)c1ccc(NS(C)(=O)=O)cc1 (stereo not shown)
inhibition (enzyme activity; ADP detection; 100 µM): 8.4%

CN1CC(Oc2cnc(C#N)cc2-c2ccn3nc(NC(=O)C4CC4)cc3c2)C1
inhibition (enzyme activity; 1 µM): -8%

O=C(CSc1nc2nccnc2c(=O)n1CCc1ccccc1)Nc1nccs1
inhibition (enzyme activity; 10 µM): -5%

CCN(CC)CCNC(=O)c1c(C)[nH]c(/C=C2\C(=O)Nc3ccc(F)cc32)c1C
inhibition (enzyme activity; 10 µM): 3%
